Screens (PubChem)
NS3 helicase inh: blocks Hepatitis C virus NS3 helicase unwinding; inhibition, % at 10.9 µM; AID 1800; NS3 helicase DNA unwinding, Cy5 molecular beacon fluorescence; 0.56% of 290,000 active;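 active = inhibition above the mean of all tested compounds plus 3 SD, set per campaign, cut at about 35% in these data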
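Control set: DMSO versus 110 µM thioflavine S; Material: NS3 helicase fragment of HCV; Measured by: Cy5 fluorescence at 0 and 60 min, beacon hairpin quenching; Read-out basis: percent inhibition from t60/t0 fluorescence ratio; Times: reaction time 60 min, 25 °C; Repeats: single replicate; Compound dosing: single dose, 10.9 µM nominal final, DMSO 0.8% final.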
HCV core dimer: HCV core protein dimerization inhibition; 0.33% of 300,000 active; TR-FRET GST/Flag-core106 dimerization, 1536-well; inhibition, % at 5 µM; AID 1899;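 active = inhibition above the mean of all tested compounds plus 3 SD, set per screening campaign, cut at about 45% in these data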
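System – GST-tagged and Flag-tagged HCV core protein residues 1-106 · Repeats – one well for each compound · Technique – TR-FRET 671 and 617 nm emission · Doses – one concentration, 5 µM, in 0.5% DMSO · Times – 4 h, 22.5 °C incubation · Also added – Eu donor and XL665 acceptor anti-tag antibodies · Measure – percent inhibition of core106 dimerization signal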
TAAR1 antagonist: human TAAR1 antagonism. CHO RD-HGA16 TAAR1, Fluo-8 calcium fluorescence, antagonist. inhibition, % at 3 µM. 1.5% of 360,000 active;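 active = inhibition above a per-plate cutoff, the mean inhibition of test compounds on that plate plus 3 SD, cut at about 49% in these data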
Target sequence (Q96RJ0 whole entry, looked up): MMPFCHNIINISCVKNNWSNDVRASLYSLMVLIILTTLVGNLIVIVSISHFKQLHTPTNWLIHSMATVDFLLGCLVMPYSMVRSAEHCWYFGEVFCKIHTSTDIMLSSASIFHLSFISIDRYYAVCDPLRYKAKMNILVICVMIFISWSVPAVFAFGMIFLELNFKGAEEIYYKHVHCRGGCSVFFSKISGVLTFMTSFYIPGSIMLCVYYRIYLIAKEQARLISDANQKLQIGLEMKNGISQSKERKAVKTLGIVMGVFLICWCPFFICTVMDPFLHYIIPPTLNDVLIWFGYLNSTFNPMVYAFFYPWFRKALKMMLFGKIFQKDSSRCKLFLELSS
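System: RD-HGA16 CHO cells with stable hTAAR1 and Gα16 | Probe or stimulus: EC80 β-phenethylamine stimulus | Dosing: 3 µM, single point | Times: Dye loading 75 min at 37 °C, then 30 min room temperature | Measured by: Fluo-8 calcium-sensitive fluorescence | Read-out basis: % inhibition of agonist calcium response | Replicates: n of 1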
TAAR1 ag: agonists of human TAAR1; Q96RJ0; 0.99% of 360,000 active; activation, % at 3 µM; CHO RD-HGA16 TAAR1, Fluo-8 calcium fluorescence; vehicle wells 0%, saturating PEA agonist 100%; AID 624467;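 active = activation above the mean activation of all test compounds in the run plus 3 SD, cut at about 38% in these data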
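Assay system: CHO-derived RD-HGA16 cells with stable Gα16 and human TAAR1; timing: 17-24 h seeding, 75 min 37 °C dye, 30 min RT; read-out: % activation from peak over basal fluorescence ratio, DMSO-to-PEA scaled; measured by: kinetic Fluo-8 calcium fluorescence; benchmarks: low control DMSO, high control PEA (EC100); doses: 3 µM single concentration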
rCAG RNA binder: r(CAG) repeat RNA binding; 1.3% of 370,000 active; inhibition, % at 3 µM; TO-PRO-1 dye displacement fluorescence;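 active = inhibition above the plate cutoff, the mean of all test compounds on that plate plus 3 SD, cut at about 35% in these data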;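 note: higher means more dye released from RNA so lower well fluorescence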
TAAR1 ag conf: human TAAR1 agonism, confirmed | shares compounds with TAAR1 ag | CHO RD-HGA16 TAAR1, Fluo-8 calcium fluorescence; scaled: DMSO 0%, maximal phenethylamine 100% | activation, % at 3 µM | 82% of 2,400 active | AID 651783;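 active = activation above a cutoff set at the run's mean compound activation plus 3 SD, cut at about 39% in these data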
Ga16 nonsel ag: nonselective agonist in parental cells, TAAR1 agonist counter-screen; shares compounds with TAAR1 ag; CHO-Ga16 parental, Fluo-8 calcium fluorescence; normalized to maximal ATP response, DMSO zero; activation, % at 3 µM; 50% of 2,400 active;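 active = activation above the run cutoff, the mean activation over all tested wells plus 3 SD, cut at about 12% in these data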
TAAR1 desensitize: TAAR1 response desensitization, agonist counter-screen. AID 651951. CHO RD-HGA16 hTAAR1, Fluo-8 calcium, beta-PEA response inhibition. inhibition, % at 3 µM. shares compounds with TAAR1 ag. 46% of 2,400 active;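 active = inhibition above the run cutoff, the mean inhibition of all test compounds plus 3 SD, cut at about 49% in these data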;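 note: beta-PEA stimulus applied at its EC80; loss of beta-PEA calcium signal after compound pretreatment read as receptor desensitization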
Ga16 nonsel ant: nonselective Ga16 antagonism, counter-screen. shares compounds with TAAR1 ag. CHO-Ga16 ATP-induced calcium, Fluo-8 fluorescence. inhibition, % at 3 µM. 39% of 2,400 active. AID 651952;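 active = inhibition above the plate's mean compound inhibition plus 3 SD, computed per plate, cut at about 22% in these data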
Hits are given with their value; – = inactive; · = no result given. Sampled rows, rich in hits. Any-hit rate of the full collection: about 3.7%.

SMILES | NS3 helicase inh | HCV core dimer | TAAR1 antagonist | TAAR1 ag | rCAG RNA binder | TAAR1 ag conf | Ga16 nonsel ag | TAAR1 desensitize | Ga16 nonsel ant
O=C(O)COc1ccc(Br)cc1/C=C1/SC(=O)N(CC(=O)N2CCCC2)C1=O | – | – | – | – | – | · | · | · | ·
COC(=O)c1cc(C)oc1C | · | · | · | · | – | · | · | · | ·
COC(=O)[C@@]12CCCCC3=C1N(CCC3)C(=O)[C@H]2CC(=O)NCCCN1CCCC1=O | · | · | · | · | – | · | · | · | ·
CC(C)C[C@H]1COc2cccc(F)c2S(=O)(=O)N1Cc1cn(CCC2OCCCO2)nn1 | · | · | · | · | – | · | · | · | ·
CCOC(=O)NC(NCCc1ccccc1)(C(F)(F)F)C(F)(F)F | – | – | 87 | 87 | – | 98 | 15 | 87 | –
COc1cccc(NC(=O)N2CC[C@@H]3[C@H]2c2cc(-c4cccc(C#N)c4)ccc2N(C)[C@@H]3CO)c1 | · | · | · | · | – | · | · | · | ·
c1ccc(NCCc2ccccn2)cc1 | · | · | – | – | – | · | · | · | ·
Cc1ccc(NC(=S)NC(=O)Cc2ccccc2)c(O)c1 | – | · | – | 65.8 | – | 72.6 | 27.0 | – | 24.0
CCOC(=O)c1ccc(NC(=S)N2CCSC2c2ccc(Br)cc2)cc1 (configuration not stated) | – | – | 103.3 | 138.2 | – | 129.7 | 92.7 | 101.6 | 84.7
Cn1c(=O)c(NC2CCCCC2)c2c3c(cccc31)C(=O)c1ccccc1-2 | – | · | 66.5 | 87.2 | – | 120.0 | 124.3 | 77.9 | 82.6
O=C(NCc1ccccc1)[C@H]1CCCN1C(=O)[C@H]1CCCN1C(=O)c1cccc(F)c1 | · | · | – | – | – | · | · | · | ·
Nc1nonc1-c1nc2ccccc2n1CC(=O)N/N=C/c1ccc(-c2ccccc2C(=O)O)o1 | – | – | – | – | – | · | · | · | ·
CCOc1ccc(-c2c(C(=O)N/N=C/c3ccc(OC(C)C)cc3)nnn2-c2nonc2N)cc1 | – | – | – | 116.4 | – | 117.6 | 74.8 | – | 36.8
CC(C)NC(=O)CCn1nnc(-c2cccs2)n1 | · | · | · | · | – | · | · | · | ·
CCN1C(=O)C(CC(=O)Nc2ccc(OC)cc2)N(CCc2ccccc2)C1=S (configuration not stated) | – | – | – | – | – | · | · | · | ·
CC1CCCN(CCC(=O)c2ccccc2)C1 (configuration not stated) | · | · | – | 71.9 | – | 85.2 | – | – | –
NCCc1c(-c2ccccc2)n(-c2ccccc2)c2ccccc12 | – | · | 63.1 | 61.2 | – | 85.3 | 50.6 | 95.7 | 34.5
CC(=NNC(=O)c1ccncc1)c1ccc2ccccc2c1O | · | · | 76 | 167 | – | 72 | 153 | 54 | 78
COc1cc2c(c(OC)c1OC)C1(CCCCC1)CC2NS(=O)(=O)C(C)C (configuration not stated) | · | · | 49 | 92 | – | – | – | – | –
Cc1ccc(S(=O)(=O)N2[C@@H](c3ccc(Cl)cc3)C(C(=O)O)=CC[C@H]2c2cccc(C)c2)cc1 | · | – | – | – | – | · | · | · | ·
O=C(N/N=C\c1c(O)ccc2ccccc12)c1cncc(Br)c1 | – | – | 59 | 121 | – | 72 | 90 | 52 | 58
Cc1nc(-n2ncc(C#N)c2N)c2c3c(sc2n1)CCC3 | – | – | – | – | – | · | · | · | ·
COC(=O)c1ccc(CN2CC3CC(c4ccccc4)N4CCCC34C2=O)cc1 (configuration not stated) | · | · | · | · | – | · | · | · | ·
